Sampled rows, rich in hits. Any-hit rate of the full collection: about 2.6%.
ASAP1 inh: ASAP1 ArfGAP inhibition; inhibition, % at 16.5 µM; ASAP1-stimulated ARF1 GTP hydrolysis, GDP FP detection; 0.19% of 360,000 active; in the data active = inhibition above about 25%
Target sequence (Q9ULH1 325-724 limits assumed): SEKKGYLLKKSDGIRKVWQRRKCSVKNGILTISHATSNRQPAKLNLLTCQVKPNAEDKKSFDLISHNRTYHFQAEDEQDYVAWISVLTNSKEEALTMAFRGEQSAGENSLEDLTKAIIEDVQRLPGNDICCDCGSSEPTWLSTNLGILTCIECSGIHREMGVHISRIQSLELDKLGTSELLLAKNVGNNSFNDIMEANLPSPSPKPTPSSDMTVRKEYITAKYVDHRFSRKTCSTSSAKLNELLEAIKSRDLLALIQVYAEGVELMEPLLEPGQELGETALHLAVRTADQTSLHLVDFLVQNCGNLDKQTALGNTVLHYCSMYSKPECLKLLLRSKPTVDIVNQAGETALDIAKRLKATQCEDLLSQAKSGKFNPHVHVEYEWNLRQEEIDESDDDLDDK
esBAF inh: inhibitors of esBAF chromatin remodeling in mouse ES cells. Bmi1-luciferase knock-in reporter, 24 h; 100% = twice the neutral-well signal. AID 602393. reporter increase, % at 12.5 µM. 2% of 350,000 active; in the data active = activation above about 40%; inconclusive = no clear call, values can overlap the other calls;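 also: a rise in the Bmi1 reporter signal indicates esBAF inhibition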
ARFGAP1 inhibitor: rat ARFGAP1 inhibition | Q62848 | Arfgap1-stimulated ARF1 GTP hydrolysis, GDP FP detection | inhibition, % at 16.5 µM | 0.26% of 360,000 active;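 active = inhibition above a per-plate limit, mean inhibition of low control wells plus 3 SD, cut at about 25% in these data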
Target sequence (Q62848 1-136 limits assumed): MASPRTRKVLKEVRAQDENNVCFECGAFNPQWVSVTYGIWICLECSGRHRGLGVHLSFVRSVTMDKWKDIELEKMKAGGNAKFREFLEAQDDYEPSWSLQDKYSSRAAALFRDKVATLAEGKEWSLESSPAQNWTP
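Repeats: one replicate per compound; assay system: rat Arfgap1 catalytic domain, aa 1-136; times: enzyme reaction 120 min at 25 °C after 20 min preincubation; detection: FP of antibody-bound GDP Alexa 633 tracer, ex 620/em 688 nm; benchmarks: high control wells lacking Arfgap1, low control full reaction with DMSO; reagent: human ARF1(Δ1-17)-GTP substrate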
SMARCA2 act: activators of SMARCA2 function | MG213 cells, MMTV-luciferase reporter, dexamethasone, overnight | activation, % at 9.1 µM | 1% of 370,000 active | AID 652017; in the data active = activation above about 7.8%
Numbers stand for hits; i = inactive; ? = inconclusive; nt = no result given; ! = repeats disagree.

SMILES | ASAP1 inh | esBAF inh | ARFGAP1 inhibitor | SMARCA2 act
O=C(N/N=C/c1ccc(C(=O)O)cc1)C(=O)N1CCCCCC1 | i | i | i | i
O=S(=O)(c1cc(O)ccc1O)c1cccc2c(S(=O)(=O)c3cc(O)ccc3O)cccc12 | i | i | 24.7 | i
O=C(NCC[C@@H]1CC[C@@H](NS(=O)(=O)c2cccc(Cl)c2)[C@H](CO)O1)c1cnccn1 | nt | i | nt | nt
O=C(c1ccccc1)c1cc2ccccc2o1 | i | 49 | i | i
C[C@H]1CN([C@@H](C)CO)C(=O)Cc2cc(NS(C)(=O)=O)ccc2O[C@@H]1CN(C)Cc1ccc(C(=O)O)cc1 | nt | i | nt | nt
CCN(CC)C(=O)c1cnn(-c2ccccc2)c1NC(=O)c1ccco1 | i | i | i | i
C[C@@H]1CN([C@H](C)CO)S(=O)(=O)c2ccc(C#CC3CC3)cc2O[C@@H]1CN(C)S(C)(=O)=O | nt | i | nt | nt
COCC(=O)N1C[C@H](C)[C@H](OC)CN(C)C(=O)c2ccc(NC(=O)c3ccc(F)cc3)cc2OC[C@@H]1C | nt | i | nt | nt
CCC1(C)NC(=O)N(CC(=O)N2CCC(Cc3ccccc3)CC2)C1=O (stereo not drawn) | i | i | i | i
O=[N+]([O-])c1ccc2[nH]nc(-c3ccccc3)c2c1 | i | nt | i | i
Cc1[nH]c2ccccc2c1/C=C/c1nc2ccccc2c(=O)n1CCO | i | 37.5 | i | i
O=C(c1ccco1)n1nc(-c2ccco2)nc1SCc1ccccc1 | i | 45 | i | i
CN(Cc1ccccc1)C(=O)c1[nH]cnc1C(=O)Nc1ccccc1 | i | i | i | i
C[C@H](CO)N1C[C@H](C)[C@H](CN(C)Cc2ccc(C(=O)O)cc2)Oc2ccc(NC(=O)CCC(F)(F)F)cc2CC1=O | nt | i | nt | nt
COc1ccc(CCNC(=O)CN(c2ccccc2OC)S(C)(=O)=O)cc1OC | i | i | i | i
Cc1cc(NC(=O)CN2C(=O)NC(CC(C)C)C2=O)ccc1Br (stereo not drawn) | i | i | i | i
O=C(Oc1ccc(-c2cnc3ccccc3n2)cc1)c1cc([N+](=O)[O-])ccc1Cl | i | nt | i | i
N#C/C(=C\c1ccc(F)cc1)c1nc(-c2ccco2)cs1 | i | 79 | i | i
C[C@H](CO)N1C[C@H](C)[C@@H](CN(C)Cc2ccc(Oc3ccccc3)cc2)Oc2ccc(NC(=O)C3CC3)cc2CC1=O | nt | i | nt | nt
COc1cccc(C(=O)N2C[C@H]3[C@@H](c4ccccc42)[C@@H](CO)N3Cc2ccccc2F)c1 | nt | i | nt | nt
O=C1C2C3C=CC(C4CC34)C2C(=O)N1/N=C/c1ccc([N+](=O)[O-])s1 (stereo not drawn) | i | nt | i | i
O=C(c1ccco1)N1CCn2c1nc1ccccc12 | i | 46 | i | i
COc1ccc(CNC(=O)c2sc(=O)n(Cc3ccc(C)cc3)c2C)cc1OC | i | i | i | i
COc1ccc(S(=O)(=O)N(C)C[C@H]2OCCCC[C@@H](C)Oc3ccc(NS(=O)(=O)c4cccs4)cc3C(=O)N([C@@H](C)CO)C[C@@H]2C)cc1 | nt | i | nt | nt
COc1ccc(CC(C)NCC(O)c2ccc(O)c(NC=O)c2)cc1 (stereo not drawn) | i | i | i | 19.8!
SMILES | ASAP1 inh | esBAF inh | ARFGAP1 inhibitor | SMARCA2 act
O=C(Nc1ccc2ccccc2c1)c1ccc(Cl)cc1Cl | i | i | i | i
CO[C@H]1CN(C)C(=O)c2ccc(NS(=O)(=O)c3cn(C)cn3)cc2OC[C@H](C)N(Cc2cccc(F)c2)C[C@H]1C | nt | i | nt | nt
N#CCCN(C(=O)c1cc2c(s1)-c1ccccc1S(=O)(=O)C2)c1ccccc1 | i | i | i | i
CC1OC1c1ccc(-c2ccc(C3OC3C)cc2)cc1 (stereo not drawn) | i | 76.7 | i | i
O=[N+]([O-])c1cccc(-c2nnn(C34CC5CC(CC(C5)C3)C4)n2)c1 | i | 50 | i | i
COc1cccc(NC(=O)C(=O)NCc2ccncc2)c1 | i | 52 | i | i
COc1ccc(NC(=O)N(C)C[C@H]2OCCCC[C@@H](C)Oc3ccc(NC(=O)Nc4ccc(C(F)(F)F)cc4)cc3C(=O)N([C@H](C)CO)C[C@@H]2C)cc1 | nt | i | nt | nt
CCOc1cccc(/C=N/N=C/c2cccc(OCC)c2O)c1O | i | i | i | i
Cc1ccc(C(=O)Nc2cccnc2)cc1Cl | i | 55.3 | i | i
O=C(Nc1ccc(N2CCOCC2)c(Cl)c1)c1cccnc1 | i | i | i | i
Cc1ccc(NC(=O)C2C3CCCCC32)cc1[N+](=O)[O-] (stereo not drawn) | i | 42 | i | i
O=C(/C=C/c1ccccc1)c1ccc2ccccc2c1 | i | 68 | i | i
Cc1noc(C)c1S(=O)(=O)N(C)C[C@@H]1Oc2ccc(NC(=O)Cc3ccccc3)cc2CC(=O)N([C@@H](C)CO)C[C@@H]1C | nt | i | nt | nt
CC(C)(C)NC(=O)COc1ccc(-c2ccccc2)cc1 | i | 57.2 | i | i
CC(C)NC(=O)N(C)C[C@@H]1Oc2cc(C#Cc3ccc(F)cc3)ccc2S(=O)(=O)N([C@H](C)CO)C[C@@H]1C | nt | i | nt | nt
CCOc1ccc2nc(SCC(=O)c3cccs3)sc2c1 | i | 90 | i | i
C=C(C)c1sc(-c2ccc(Cl)cc2)nc1C | i | 49.5 | i | i
O=C(Nc1nc(-c2ccccc2)cs1)c1ccc2c(c1)S(=O)(=O)c1ccccc1C2=O | i | nt | i | i
C/C(=N\NC(=O)c1ccc(C)cc1C)c1ccc2c(c1)Nc1ccccc1S2 | i | i | i | 10.6
CC(C)OC(=O)CSc1nc2c(cc1C#N)CCCCC2 | i | 71 | i | i
C[C@@H]1CN([C@H](C)CO)C(=O)c2cc(-c3cccc(F)c3)cnc2O[C@@H]1CN(C)Cc1ccccn1 | nt | i | nt | nt
O=C(Nc1ccccc1)OCCOc1ccccc1 | i | 52 | i | i
Nc1c(C(=O)Nc2ccc3c(c2)OCCO3)nnn1Cc1ccc(Br)cc1 | i | 126 | i | i
O=C(N/N=C/c1c[nH]c2ccccc12)c1ccccc1Cl | i | i | i | i
CC(C)(C)[S@@](=O)N1Cc2cc(C(=O)NCCN3CCCCC3)nc(-c3cccc(-c4ccc(C#N)cc4)c3)c2[C@H]1CCO | nt | i | nt | nt
SMILES | ASAP1 inh | esBAF inh | ARFGAP1 inhibitor | SMARCA2 act
CC(=O)N1C[C@H]2[C@@H](c3ccccc31)[C@H](CO)N2C(=O)CC1CC1 | nt | i | nt | nt
COc1ccc(S(=O)(=O)N2CCCCC2)cc1NC(=O)c1ccccc1 | i | nt | i | i
O=C(CCCc1ccccc1)NC12CC3CC(CC(C3)C1)C2 | i | 54 | i | i
COc1ccc(S(=O)(=O)N(C)C[C@H]2OCCCC[C@@H](C)Oc3ccc(NS(=O)(=O)c4ccc(F)cc4)cc3C(=O)N([C@@H](C)CO)C[C@@H]2C)cc1 | nt | i | nt | nt
COC(=O)c1ccc(C(=O)N=c2sccn2C)cc1 | i | 60 | i | i
COc1ccc(S(=O)(=O)Nc2ccc3c(c2)C(=O)N([C@@H](C)CO)C[C@H](C)[C@@H](CN(C)C(=O)Nc2ccccc2)OCCCC[C@@H](C)O3)cc1 | nt | i | nt | nt
c1ccc(CSc2ccc(-c3cccnc3)nn2)cc1 | i | 59.1 | i | i
COc1ccc(S(=O)(=O)Nc2ccc3c(c2)C(=O)N([C@H](C)CO)C[C@H](C)[C@@H](CN(C)S(=O)(=O)c2c(C)noc2C)OCCCC[C@@H](C)O3)cc1 | nt | i | nt | nt
COc1ccc(C(=O)Nc2nc(CC(=O)NCc3ccc(F)cc3)cs2)cc1 | i | 50 | i | i
O=S(=O)(Nc1cccc(-c2ccc(N3CCCCCC3)nn2)c1)c1ccc(F)cc1 | i | 56.0 | i | i
COc1ccc(CCNC(=O)CSc2nc3ccsc3c(=O)n2Cc2ccccn2)cc1OC | i | 42.9 | i | i
CC(=O)Nc1ccc(/C=C/c2nc(-c3ccccc3O)n[nH]2)cc1 | i | 73 | i | i
CS(=O)(=O)Nc1ccc2c(c1)[C@@H]1C[C@@H](CC(=O)NCc3cccc(F)c3)O[C@H](CO)[C@@H]1O2 | nt | i | nt | nt
